How the values were obtained:
[1] = target: T1, Delta-type opioid receptor (Homo sapiens, UniProt P41143); test: Displacement of [3H]DPDPE from human delta opioid receptor expressed in CHO cell membrane measured after 90 mins by liquid scintillation counting method; assay type: cell membranes
Method in brief: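 Membranes (7 μg protein) were added and incubated 90 min at room temperature in 50 mM Tris HCl, 10 mM MgCl2, 1 mM EDTA, pH 7.4. Samples were filtered on GF-B, washed 4× with ice-cold 50 mM Tris HCl, and counted by scintillation. Points were run in duplicate.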

Mu-type opioid receptor [2] = target: T2, Mu-type opioid receptor (Homo sapiens, UniProt P35372); test: Displacement of [3H]DAMGO from human mu opioid receptor expressed in CHO cell membrane incubated for 90 mins by liquid scintillation counting method; assay type: cell membranes
Homo sapiens = organism: Homo sapiens; test: Selectivity ratio, ratio of Ki for displacement of [3H]DAMGO from human mu opioid receptor expressed in CHO cell membrane to Ki for displacement of [3H]DPDPE from human delta opioid receptor expressed in CHO cell membrane; assay type: cell membranes
[3] = target: Delta-type opioid receptor (Mus musculus, UniProt P32300); test: Agonist activity at FLAG-tagged mouse delta opioid receptor expressed in human HEK293 cells assessed as inhibition of forskolin stimulated cAMP production preincubated for 20 mins followed by forskolin stimulation and measured after 15 mins by GloSensor assay; assay type: functional, cell-based
Method in brief: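 HEK293 cells transiently transfected 1:3 with FLAG-mouse δOR or HA-mouse μOR plus pGloSensor22F-cAMP; used two days later at 20,000 cells/well. GloSensor reagent (2% final) applied 90 min at room temperature, then drug 20 min, then forskolin (30 μM final) 15 min, all at room temperature. Luminescence read; triplicates; pIC50 from nonlinear regression.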

[4] = target: T1, Delta-type opioid receptor; test: Agonist activity at human delta opioid receptor expressed in CHO cells co-expressing beta-arrestin2 assessed as beta-arrestin2 recruitment measured after 90 mins by PathHunter assay; assay type: functional, cell-based
Method in brief: (§1)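 PathHunter CHO cells expressing human δOR and β-arrestin 2 were plated at 2,500 cells/well one day before use. Drug was applied for 90 min at 37 °C/5% CO2, followed by PathHunter assay buffer for 60 min at room temperature. Luminescence was read. Points were run in duplicate, and pEC50 was obtained by nonlinear regression; values are means ± SEM.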

[5] = target: T1, Delta-type opioid receptor; test: Agonist activity at human delta opioid receptor expressed in CHO cells co-expressing beta-arrestin2 assessed as beta-arrestin2 recruitment by measuring maximum efficacy measured after 90 mins by PathHunter assay; assay type: functional, cell-based; settings: filed as agonist; method in brief: as §1
Mu-type opioid receptor [6] = target: Mu-type opioid receptor (Mus musculus, UniProt P42866); test: Agonist activity at FLAG-tagged mouse mu opioid receptor expressed in human HEK293 cells assessed as inhibition of forskolin stimulated cAMP production preincubated for 20 mins followed by forskolin stimulation and measured after 15 mins by GloSensor assay; assay type: functional, cell-based
Mu-type opioid receptor [7] = target: T2, Mu-type opioid receptor; test: Agonist activity at human mu opioid receptor expressed in CHO cells co-expressing beta-arrestin2 assessed as beta-arrestin2 recruitment measured after 90 mins by PathHunter assay; assay type: functional, cell-based

Sequence of Delta-type opioid receptor (Mus musculus, UniProt P32300) (P32300 whole entry): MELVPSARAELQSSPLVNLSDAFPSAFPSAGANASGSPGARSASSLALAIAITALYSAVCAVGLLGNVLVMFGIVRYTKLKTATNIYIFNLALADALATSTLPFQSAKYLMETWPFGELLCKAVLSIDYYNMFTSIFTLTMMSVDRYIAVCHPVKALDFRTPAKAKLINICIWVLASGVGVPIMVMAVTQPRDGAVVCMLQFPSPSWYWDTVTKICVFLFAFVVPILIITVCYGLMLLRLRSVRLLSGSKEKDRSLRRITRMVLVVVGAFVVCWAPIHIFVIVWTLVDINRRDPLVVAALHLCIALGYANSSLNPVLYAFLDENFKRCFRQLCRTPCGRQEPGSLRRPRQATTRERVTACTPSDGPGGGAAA
T2 sequence (P35372 whole entry): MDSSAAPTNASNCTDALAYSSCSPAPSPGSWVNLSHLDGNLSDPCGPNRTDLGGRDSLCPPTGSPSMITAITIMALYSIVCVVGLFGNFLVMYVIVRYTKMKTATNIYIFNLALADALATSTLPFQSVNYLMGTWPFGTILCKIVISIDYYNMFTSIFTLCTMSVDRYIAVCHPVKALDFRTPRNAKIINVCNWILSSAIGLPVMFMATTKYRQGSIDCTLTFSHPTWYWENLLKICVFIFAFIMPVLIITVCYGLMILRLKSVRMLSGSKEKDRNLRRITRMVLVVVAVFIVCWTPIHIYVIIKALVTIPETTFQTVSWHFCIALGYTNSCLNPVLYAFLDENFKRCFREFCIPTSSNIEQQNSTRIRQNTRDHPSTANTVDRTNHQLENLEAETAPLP
Sequence of Mu-type opioid receptor (Mus musculus, UniProt P42866) (P42866 whole entry): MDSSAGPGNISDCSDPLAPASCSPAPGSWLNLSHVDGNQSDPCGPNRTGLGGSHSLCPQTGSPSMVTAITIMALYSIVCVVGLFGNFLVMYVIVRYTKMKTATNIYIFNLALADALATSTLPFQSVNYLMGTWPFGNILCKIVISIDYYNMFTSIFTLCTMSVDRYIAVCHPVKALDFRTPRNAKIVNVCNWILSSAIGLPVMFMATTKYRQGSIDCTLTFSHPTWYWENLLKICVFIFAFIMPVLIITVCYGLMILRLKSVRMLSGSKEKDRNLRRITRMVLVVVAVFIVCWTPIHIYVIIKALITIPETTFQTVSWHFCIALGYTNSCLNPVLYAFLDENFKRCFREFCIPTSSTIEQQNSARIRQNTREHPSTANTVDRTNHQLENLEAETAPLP
T1 sequence (P41143 whole entry): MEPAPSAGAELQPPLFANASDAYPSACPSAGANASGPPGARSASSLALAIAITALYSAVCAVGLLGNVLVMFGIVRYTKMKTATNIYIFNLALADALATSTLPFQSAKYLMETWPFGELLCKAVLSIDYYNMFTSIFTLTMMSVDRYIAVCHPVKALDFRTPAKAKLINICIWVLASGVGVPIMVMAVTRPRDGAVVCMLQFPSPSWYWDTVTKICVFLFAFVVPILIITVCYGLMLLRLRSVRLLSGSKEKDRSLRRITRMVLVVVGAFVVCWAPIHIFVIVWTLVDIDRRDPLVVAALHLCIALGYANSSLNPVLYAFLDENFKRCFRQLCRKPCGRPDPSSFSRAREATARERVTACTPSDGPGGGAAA

SMILES	Ki [1] [nM]	Ki (Mu-type opioid receptor [2]) [nM]	Ratio Ki (Homo sapiens)	IC50 [3] [nM]	EC50 [4] [nM]	Emax [5] [%]	IC50 (Mu-type opioid receptor [6]) [nM]	EC50 (Mu-type opioid receptor [7]) [nM]
CC(C)C[C@H](NC(=O)[C@H](Cc1ccccc1)NC(=O)CNC(=O)C/C=C(\F)[C@@H](N)Cc1ccc(O)cc1)C(=O)NC1CC1	104	26.1	0.3	152	693	69	126	4260
CCNC(=O)[C@H](CC(C)C)NC(=O)[C@H](Cc1ccccc1)NC(=O)CNC(=O)C/C=C(\F)[C@@H](N)Cc1ccc(O)cc1	54.7	20	0.4	66.2	695	70	178	2260
CC(C)C[C@H](NC(=O)[C@H](Cc1ccccc1)NC(=O)CNC(=O)C/C=C(\F)[C@@H](N)Cc1ccc(O)cc1)C(=O)O				33.7		102	363	
CC(C)C[C@H](NC(=O)[C@H](Cc1ccccc1)NC(=O)CNC(=O)C/C=C(\F)[C@@H](N)Cc1ccc(O)cc1)C(N)=O	94.4	7.07	0.1	46.6	959	84	186	2640
CC(C)C[C@H](NC(=O)[C@H](Cc1ccccc1)NC(=O)CNC(=O)C/C=C(\F)[C@@H](N)Cc1ccc(O)cc1)C(=O)N(C)C	255	85.4	0.3	425	3820	63	1000	17600
CNC(=O)[C@H](CC(C)C)NC(=O)[C@H](Cc1ccccc1)NC(=O)CNC(=O)C/C=C(\F)[C@@H](N)Cc1ccc(O)cc1	55.9	9.92	0.2	50.2	667	90	42.7	7210

From ChEMBL document CHEMBL5107935, “Modulating β-arrestin 2 recruitment at the δ- and μ-opioid receptors using peptidomimetic ligands” (RSC Med Chem, 2021)
